Assay results: ChEMBL document CHEMBL1154100, “Tetrahydroisoquinolines as dopaminergic ligands: 1-Butyl-7-chloro-6-hydroxy-tetrahydroisoquinoline, a new compound with antidepressant-like activity in mice” (Bioorg Med Chem, 2009)
Calls of active or inactive are those of the source. The calls are words filed in the database; no cut-off is given here.

Key:
[1] = target: Sodium-dependent dopamine transporter (Rattus norvegicus) (UniProt P23977); test: Inhibition of DAT in Wistar rat striatal synaptosomes at 100 uM by [3H]dopamine uptake assay; format: subcellular; details: Brain
Sequence of Sodium-dependent dopamine transporter (Rattus norvegicus) (P23977 whole entry): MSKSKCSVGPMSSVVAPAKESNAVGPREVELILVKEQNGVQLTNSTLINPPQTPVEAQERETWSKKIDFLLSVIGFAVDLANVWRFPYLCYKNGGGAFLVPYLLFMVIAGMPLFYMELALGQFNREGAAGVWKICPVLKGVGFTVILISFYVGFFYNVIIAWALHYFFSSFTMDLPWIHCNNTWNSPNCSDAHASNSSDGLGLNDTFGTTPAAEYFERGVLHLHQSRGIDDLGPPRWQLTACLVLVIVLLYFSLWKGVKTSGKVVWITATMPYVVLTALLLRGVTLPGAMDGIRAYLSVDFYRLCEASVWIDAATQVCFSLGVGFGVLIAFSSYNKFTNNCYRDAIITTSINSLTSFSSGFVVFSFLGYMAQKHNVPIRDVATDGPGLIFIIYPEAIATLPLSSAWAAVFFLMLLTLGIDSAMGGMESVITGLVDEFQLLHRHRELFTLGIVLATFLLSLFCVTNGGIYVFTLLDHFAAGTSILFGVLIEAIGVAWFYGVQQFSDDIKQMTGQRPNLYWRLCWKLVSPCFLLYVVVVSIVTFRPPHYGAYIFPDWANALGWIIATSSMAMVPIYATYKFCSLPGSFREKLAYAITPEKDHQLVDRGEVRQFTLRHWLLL
Summary of the method: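 Synaptosomes were prepared from female Wistar rat striatum at 0–4 °C. Tissue was homogenized in 0.32 M sucrose, spun twice at 1000g for 10 min, and the pooled supernatants were spun at 16,000g for 30 min. The pellet was taken up in Krebs medium (pH 7.6, with glucose). Samples were preincubated for 10 min at 37 °C with pargyline, then given 0.5 nM final [³H]dopamine for 10 min. Uptake was stopped by ice-cold dilution and rapid fiberglass filtration.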

D(1A) dopamine receptor = D(1A) dopamine receptor (Rattus norvegicus, UniProt P18901); test: Displacement of [3H]SCH23390 from dopamine D1 receptor in Wistar rat striatal membrane by liquid scintillation counting; format: cell membranes, Striatum
Sequence of D(1A) dopamine receptor (P18901 whole entry): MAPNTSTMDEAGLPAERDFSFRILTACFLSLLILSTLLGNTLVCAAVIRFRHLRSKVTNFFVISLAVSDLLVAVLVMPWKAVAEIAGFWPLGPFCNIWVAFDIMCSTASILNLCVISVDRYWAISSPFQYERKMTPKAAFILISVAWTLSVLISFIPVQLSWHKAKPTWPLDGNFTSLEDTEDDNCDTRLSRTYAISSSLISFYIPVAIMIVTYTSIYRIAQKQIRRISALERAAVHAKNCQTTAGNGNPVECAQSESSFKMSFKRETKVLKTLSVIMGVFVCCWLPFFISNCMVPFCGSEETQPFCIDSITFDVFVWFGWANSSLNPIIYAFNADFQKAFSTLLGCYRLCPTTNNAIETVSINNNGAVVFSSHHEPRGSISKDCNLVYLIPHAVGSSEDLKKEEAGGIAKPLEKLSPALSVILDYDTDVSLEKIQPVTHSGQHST
Summary of the method: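 Female Wistar rat striatum homogenized in 50 mM Tris-HCl pH 7.4, then washed twice at 49,000g. Membranes were resuspended in Tris-ions buffer (NaCl, CaCl2, KCl, MgCl2, 0.1% ascorbate). [3H]-SCH23390 displacement was read by filtration and scintillation counting. Ki was derived using KD 0.36 nM; 3–6 independent runs in duplicate, mean SEM.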

D(2) dopamine receptor = D(2) dopamine receptor (Rattus norvegicus, UniProt P61169); test: Displacement of [3H]raclopride from dopamine D2 receptor in Wistar rat striatal membrane by liquid scintillation counting; format: cell membranes, Striatum; details: read-out: pKi (converted)
Sequence of D(2) dopamine receptor (P61169 whole entry): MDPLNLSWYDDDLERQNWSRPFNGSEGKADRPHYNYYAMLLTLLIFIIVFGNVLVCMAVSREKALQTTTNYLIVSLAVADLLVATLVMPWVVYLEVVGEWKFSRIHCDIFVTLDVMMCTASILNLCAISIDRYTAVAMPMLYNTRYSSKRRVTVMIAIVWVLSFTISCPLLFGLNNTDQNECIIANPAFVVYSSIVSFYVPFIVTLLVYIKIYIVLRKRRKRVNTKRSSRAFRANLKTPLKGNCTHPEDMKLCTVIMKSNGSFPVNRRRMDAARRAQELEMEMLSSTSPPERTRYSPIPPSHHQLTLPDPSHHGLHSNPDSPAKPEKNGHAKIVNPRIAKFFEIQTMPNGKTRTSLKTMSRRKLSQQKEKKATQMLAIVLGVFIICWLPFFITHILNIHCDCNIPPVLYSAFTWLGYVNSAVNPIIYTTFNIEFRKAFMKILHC
Summary of the method: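 Striata from female Wistar rats (200–220 g) were homogenized in 50 mM Tris-HCl (pH 7.4) and centrifuged twice at 49,000g for 15 min at 4 °C. Membranes were resuspended in Tris buffer containing 120 mM NaCl, 2 mM CaCl₂, 5 mM KCl, 1 mM MgCl₂ and 0.1% ascorbic acid (pH 7.4). Samples were filtered, washed with cold buffer and counted by scintillation. Ki was derived using a [³H]raclopride KD of 1,25 nM, from 3–6 determinations run in duplicate.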

Rattus norvegicus = organism: Rattus norvegicus; test: Selectivity for Wistar rat dopamine D2 receptor over Wistar rat dopamine D1 receptor
Mus musculus [2] = test: Antidepressant-like activity in NMRI mouse assessed as reduction in immobility time at 16 mg/kg, ip by forced swimming test relative to control; format: functional; set-up: scale not given: the % may be the effect or the level left; details: route intraperitoneal
Summary of the method: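 Naive male NMRI mice (25–30 g) were used in randomized groups of n = 10 and tested in the dark phase. Injections (10 mL/kg) were given 30 min before testing, and saline was the vehicle. Each animal, not pre-tested, swam for 6 min in a cylinder 12 cm wide holding 13 cm of water at 23–24 °C. Immobility was scored over the last 4 min, and groups were compared with ANOVA and Fisher PLSD.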

Mus musculus [3] = test: Antidepressant-like activity in NMRI mouse assessed as increase in locomotor activity at 0.01 mg/kg, ip after 30 mins by photoelectronic actimeter method; format: functional; details: route intraperitoneal
Summary of the method: (§1)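 Naive male NMRI mice (25–30 g), n = 10/group; single ip injection (10 mL/kg, saline vehicle) 30 min before test, during the dark phase. Photoelectronic actimeter with two perpendicular infrared beams; beam crossings counted cumulatively at 6-min intervals over a 30-min session. Vs vehicle by ANOVA and Fisher PLSD; mean SD.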

Mus musculus [4] = test: Antidepressant-like activity in NMRI mouse assessed as increase in locomotor activity at 0.01 mg/kg, ip after 12 mins by photoelectronic actimeter method; format: functional; details: route intraperitoneal; summary of the method: as §1
Mus musculus [5] = test: Antidepressant-like activity in NMRI mouse assessed as increase in locomotor activity at 25 mg/kg, ip after 6 mins by photoelectronic actimeter method; format: functional; details: route intraperitoneal; summary of the method: as §1
Mus musculus [6] = test: Antidepressant-like activity in NMRI mouse assessed as increase in locomotor activity at 0.04 mg/kg, ip after 18 mins by photoelectronic actimeter method; format: functional; details: route intraperitoneal; summary of the method: as §1
Mus musculus [7] = test: Antidepressant-like activity in NMRI mouse assessed as increase in locomotor activity at 0.01 mg/kg, ip after 6 mins by photoelectronic actimeter method; format: functional; details: route intraperitoneal; summary of the method: as §1
Mus musculus [8] = test: Antidepressant-like activity in NMRI mouse assessed as reduction in immobility time at 0.01 mg/kg, ip by forced swimming test in presence of D2 receptor antagonist haloperidol; format: functional, organism-based; set-up: dose 0.01 mg/kg
Summary of the method: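 Male NMRI mice, 10/group. Haloperidol 0.03 mg/kg sc was injected just before ip test compound, 30 min before a 6-min forced swim (water 23–24 °C, depth 13 cm). Immobility was measured during the final 4 min. Analysis by ANOVA with Fisher PLSD.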

Mus musculus [9] = test: Antidepressant-like activity in NMRI mouse assessed as increase in locomotor activity at 1 mg/kg, ip after 12 mins by photoelectronic actimeter method; format: functional; details: route intraperitoneal; summary of the method: as §1
Mus musculus [10] = test: Antidepressant-like activity in NMRI mouse assessed as increase in locomotor activity at 5 mg/kg, ip after 30 mins by photoelectronic actimeter method; format: functional; details: route intraperitoneal; summary of the method: as §1
Mus musculus [11] = test: Antidepressant-like activity in NMRI mouse assessed as increase in locomotor activity at 0.04 mg/kg, ip after 30 mins by photoelectronic actimeter method; format: functional; details: route intraperitoneal; summary of the method: as §1
Mus musculus [12] = test: Antidepressant-like activity in NMRI mouse assessed as increase in locomotor activity at 0.2 mg/kg, ip after 24 mins by photoelectronic actimeter method; format: functional; details: route intraperitoneal; summary of the method: as §1
Mus musculus [13] = test: Antidepressant-like activity in NMRI mouse assessed as increase in locomotor activity at 0.2 mg/kg, ip by photoelectronic actimeter method in presence of D2 receptor antagonist haloperidol; format: functional, organism-based; set-up: dose 0.2 mg/kg
Summary of the method: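 Male NMRI mice, n = 10/group. Haloperidol 0.03 mg/kg sc given just before ip test compound (0.2 mg/kg) or saline, 30 min before testing. Spontaneous locomotion was counted as infrared beam crossings in a photoelectric actimeter over 30 min. Groups were compared by Fisher PLSD; mean SD.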

Mus musculus [14] = test: Antidepressant-like activity in NMRI mouse assessed as increase in locomotor activity at 0.01 mg/kg, ip after 18 mins by photoelectronic actimeter method; format: functional; details: route intraperitoneal; summary of the method: as §1
Mus musculus [15] = test: Antidepressant-like activity in NMRI mouse assessed as increase in locomotor activity at 0.2 mg/kg, ip after 18 mins by photoelectronic actimeter method; format: functional; details: route intraperitoneal; summary of the method: as §1
Mus musculus [16] = test: Antidepressant-like activity in NMRI mouse assessed as increase in locomotor activity at 1 mg/kg, ip after 18 mins by photoelectronic actimeter method; format: functional; details: route intraperitoneal; summary of the method: as §1
Mus musculus [17] = test: Antidepressant-like activity in NMRI mouse assessed as increase in locomotor activity at 0.2 mg/kg, ip after 30 mins by photoelectronic actimeter method; format: functional; details: route intraperitoneal; summary of the method: as §1
Mus musculus [18] = test: Antidepressant-like activity in NMRI mouse assessed as increase in locomotor activity at 5 mg/kg, ip after 18 mins by photoelectronic actimeter method; format: functional; details: route intraperitoneal; summary of the method: as §1
Mus musculus [19] = test: Antidepressant-like activity in NMRI mouse assessed as increase in locomotor activity at 1 mg/kg, ip after 24 mins by photoelectronic actimeter method; format: functional; details: route intraperitoneal; summary of the method: as §1
Mus musculus [20] = test: Antidepressant-like activity in NMRI mouse assessed as increase in locomotor activity at 5 mg/kg, ip after 24 mins by photoelectronic actimeter method; format: functional; details: route intraperitoneal; summary of the method: as §1
Mus musculus [21] = test: Antidepressant-like activity in NMRI mouse assessed as increase in locomotor activity at 1 mg/kg, ip after 30 mins by photoelectronic actimeter method; format: functional; details: route intraperitoneal; summary of the method: as §1
Mus musculus [22] = test: Antidepressant-like activity in NMRI mouse assessed as increase in locomotor activity at 0.04 mg/kg, ip after 24 mins by photoelectronic actimeter method; format: functional; details: route intraperitoneal; summary of the method: as §1
Mus musculus [23] = test: Antidepressant-like activity in NMRI mouse assessed as reduction in immobility time at 0.01 mg/kg, ip by forced swimming test; format: functional, organism-based; set-up: dose 0.01 mg/kg
Summary of the method: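 Male NMRI mice, 10/group, not pre-tested; ip dosing in saline 30 min before test. Each mouse swam 6 min in a cylinder (12 cm diameter, 13 cm water, 23–24 °C). Immobility was scored over the last 4 min after a 2-min delay. Imipramine 16 mg/kg was the reference. Analysis by ANOVA with Fisher PLSD.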

Mus musculus [24] = test: Antidepressant-like activity in NMRI mouse assessed as increase in locomotor activity at 25 mg/kg, ip after 30 mins by photoelectronic actimeter method; format: functional; details: route intraperitoneal; summary of the method: as §1
Mus musculus [25] = test: Antidepressant-like activity in NMRI mouse assessed as increase in locomotor activity at 25 mg/kg, ip after 24 mins by photoelectronic actimeter method; format: functional; details: route intraperitoneal; summary of the method: as §1
Mus musculus [26] = test: Antidepressant-like activity in NMRI mouse assessed as increase in locomotor activity at 0.2 mg/kg, ip after 12 mins by photoelectronic actimeter method; format: functional; details: route intraperitoneal; summary of the method: as §1
Mus musculus [27] = test: Antidepressant-like activity in NMRI mouse assessed as increase in locomotor activity at 0.01 mg/kg, ip after 24 mins by photoelectronic actimeter method; format: functional; details: route intraperitoneal; summary of the method: as §1
Mus musculus [28] = test: Antidepressant-like activity in NMRI mouse assessed as increase in locomotor activity at 5 mg/kg, ip after 6 mins by photoelectronic actimeter method; format: functional; details: route intraperitoneal; summary of the method: as §1
Mus musculus [29] = test: Antidepressant-like activity in NMRI mouse assessed as increase in locomotor activity at 25 mg/kg, ip after 12 mins by photoelectronic actimeter method; format: functional; details: route intraperitoneal; summary of the method: as §1
Mus musculus [30] = test: Antidepressant-like activity in NMRI mouse assessed as increase in locomotor activity at 0.04 mg/kg, ip after 6 mins by photoelectronic actimeter method; format: functional; details: route intraperitoneal; summary of the method: as §1
Mus musculus [31] = test: Antidepressant-like activity in NMRI mouse assessed as increase in locomotor activity at 0.2 mg/kg, ip after 6 mins by photoelectronic actimeter method; format: functional; details: route intraperitoneal; summary of the method: as §1
Mus musculus [32] = test: Antidepressant-like activity in NMRI mouse assessed as increase in locomotor activity at 1 mg/kg, ip after 6 mins by photoelectronic actimeter method; format: functional; details: route intraperitoneal; summary of the method: as §1
Mus musculus [33] = test: Antidepressant-like activity in NMRI mouse assessed as increase in locomotor activity at 25 mg/kg, ip after 18 mins by photoelectronic actimeter method; format: functional; details: route intraperitoneal; summary of the method: as §1
Mus musculus [34] = test: Antidepressant-like activity in NMRI mouse assessed as increase in locomotor activity at 5 mg/kg, ip after 12 mins by photoelectronic actimeter method; format: functional; details: route intraperitoneal; summary of the method: as §1
Mus musculus [35] = test: Antidepressant-like activity in NMRI mouse assessed as increase in locomotor activity at 0.04 mg/kg, ip after 12 mins by photoelectronic actimeter method; format: functional; details: route intraperitoneal; summary of the method: as §1

## COc1cc2c(cc1Cl)CCNC2c1ccccc1 (stereo unspecified)
[1]
  Activity: inactive
D(1A) dopamine receptor
  Ki: 6 µM
D(2) dopamine receptor
  Ki: 6140 nM
Rattus norvegicus
  fold change (FC): 1.2

## CN(C)CCCN1c2ccccc2CCc2ccccc21 [IMIPRAMINE]
Mus musculus [2]
  Activity: 32%

## CCCCC1NCCc2cc(O)c(Cl)cc21 (stereo unspecified)
Mus musculus [3]
  Activity: 153
Mus musculus [4]
  Activity: 105
Mus musculus [5]
  Activity: 170
Mus musculus [6]
  Activity: 170
Mus musculus [7]
  Activity: 72
Mus musculus [8]
  Activity: inactive
Mus musculus [9]
  Activity: 200
Mus musculus [10]
  Activity: 464
Mus musculus [11]
  Activity: 200
[1]
  Activity: inactive
Mus musculus [12]
  Activity: 255
D(1A) dopamine receptor
  Ki: 3.23 µM
Mus musculus [13]
  Activity: inactive
Mus musculus [14]
  Activity: 133
Mus musculus [15]
  Activity: 219
Mus musculus [16]
  Activity: 257
Mus musculus [17]
  Activity: 277
Mus musculus [18]
  Activity: 345
D(2) dopamine receptor
  Ki: 60.3 nM
Mus musculus [19]
  Activity: 307
Mus musculus [20]
  Activity: 411
Mus musculus [21]
  Activity: 340
Mus musculus [22]
  Activity: 185
Mus musculus [23]
  Activity: Active
Rattus norvegicus
  fold change (FC): 49
Mus musculus [24]
  Activity: 426
Mus musculus [25]
  Activity: 367
Mus musculus [26]
  Activity: 186
Mus musculus [27]
  Activity: 147
Mus musculus [28]
  Activity: 153
Mus musculus [29]
  Activity: 260
Mus musculus [30]
  Activity: 102
Mus musculus [31]
  Activity: 115
Mus musculus [32]
  Activity: 122
Mus musculus [33]
  Activity: 319
Mus musculus [34]
  Activity: 276
Mus musculus [35]
  Activity: 142

## CN1CCc2cc(Cl)c(O)cc2C1c1ccccc1 (stereo unspecified)
[1]
  Activity: inactive
D(1A) dopamine receptor
  Ki: 0.0403 µM
D(2) dopamine receptor
  Ki: 504 nM
Rattus norvegicus
  fold change (FC): 0.07
